How the values were obtained:
HOS = test: Cytotoxicity against HOS cells after 72 hrs; format: functional, Homo sapiens
How it was run: (§1)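 Cells grown in DMEM with 10% fetal calf serum, 4 mM glutamine, penicillin/streptomycin, 37 °C, 5% CO2. About 1.25×10^5 cells/mL seeded and stabilized 3 h. Compounds added in DMSO as serial (usually 6- and 4-fold) dilutions, top well usually 50 µM, DMSO final ≤0.6%. After 72 h, Calcein AM for 1 h, fluorescence read. Survival taken vs DMSO controls; TCS50 from dose-response curves; mean ± SD of three experiments.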

G-361 = test: Cytotoxicity against human G361 cells after 72 hrs; format: functional; how it was run: as §1
MCF7 = test: Cytotoxicity against MCF7 cells after 72 hrs; format: functional, Homo sapiens; how it was run: as §1
K562 = test: Cytotoxicity against K562 cells after 72 hrs; format: functional, Homo sapiens; how it was run: as §1
CCRF-CEM = test: Cytotoxicity against CEM cells after 72 hrs; format: functional, Homo sapiens; how it was run: as §1
HeLa = test: Cytotoxicity against HeLa cells after 72 hrs; format: functional, Homo sapiens; how it was run: as §1
[1] = Cytotoxicity against ARN8 cells after 72 hrs; format: functional, Homo sapiens; how it was run: as §1
A549 = test: Cytotoxicity against A549 cells after 72 hrs; format: functional, Homo sapiens; how it was run: as §1
[2] = Cytotoxicity against mouse NIH 3T3 cells after 72 hrs; format: cell-based, NIH3T3; settings: read-out: TCS50; how it was run: as §1

Q: With `COc1cccc2c1C(=O)c1c(O)c3c(c(O)c1C2=O)C[C@@](O)(C(C)=O)C[C@@H]3O[C@H]1C[C@H](N)[C@H](O)[C@H](C)O1` [DAUNORUBICIN] as the molecule, how does the TCS50 (HOS) read?
A: 330 nM

Q: And the TCS50 (G-361)?
A: 670 nM

Q: What about the TCS50 (MCF7) of the same molecule?
A: 140 nM

Q: What about the TCS50 (K562) of the same molecule?
A: 230 nM

Q: What about the TCS50 (CCRF-CEM) of the same molecule?
A: 62 nM

Q: And the TCS50 (HeLa)?
A: 670 nM

Q: Which TCS50 (HOS) does the source give for `COc1ccc(C(=O)O[C@H]2[C@H](O[C@@H]3[C@@H](OC(C)=O)[C@H](O[C@@H](CCC(C)C)[C@@H](C)[C@@]4(O)C(=O)C[C@H]5[C@@H]6CC=C7C[C@@H](O)CC[C@]7(C)[C@H]6CC[C@@]54C)OC[C@@H]3O)OC[C@@H](O)[C@@H]2O)cc1` here?
A: 11700 nM

Q: What about the TCS50 [1] of the same molecule?
A: 500 nM

Q: What about the TCS50 (G-361) of the same molecule?
A: 14400 nM

Q: What about the TCS50 (MCF7) of the same molecule?
A: 3400 nM

Q: And the TCS50 (A549)?
A: 480 nM

Q: And the TCS50 (K562)?
A: 430 nM

Q: What about the TCS50 (CCRF-CEM) of the same molecule?
A: 280 nM

Q: And the CC50 at 72 h [2]?
A: > 50 µM

Q: And the TCS50 (HeLa)?
A: 1000 nM

Q: For `COc1ccc(C(=O)O[C@H]2[C@H](O[C@@H]3[C@@H](OC(C)=O)[C@H](O[C@H]4C[C@H]5[C@@H]6CC=C7C[C@@H](O)CC[C@]7(C)[C@H]6CC[C@]5(C)[C@@]4(O)[C@H](C)C(=O)CCC(C)C)OC[C@@H]3O)OC[C@@H](O)[C@@H]2O)cc1`, which TCS50 (HOS) is on record?
A: 40 nM

Q: And the TCS50 [1]?
A: 4 nM

Q: And the TCS50 (G-361)?
A: 1000 nM

Q: And the TCS50 (MCF7)?
A: 50 nM

Q: And the TCS50 (A549)?
A: 0.5 nM

Q: And the TCS50 (K562)?
A: 0.8 nM

Q: And the TCS50 (CCRF-CEM)?
A: 0.3 nM

Q: What about the CC50 at 72 h [2] of the same molecule?
A: > 50 µM

Q: And the TCS50 (HeLa)?
A: 8 nM

Q: With `COc1ccc(C(=O)O[C@H]2[C@H](O[C@H]3C[C@H]4[C@@H]5CC=C6C[C@@H](O)CC[C@]6(C)[C@H]5CC[C@]4(C)[C@@]3(O)[C@H](C)C(=O)CCC(C)C)OC[C@@H](O)[C@@H]2O)cc1` as the molecule, how does the TCS50 (HOS) read?
A: 7200 nM

Q: What about the TCS50 [1] of the same molecule?
A: 1500 nM

Q: And the TCS50 (G-361)?
A: 3500 nM

Q: And the TCS50 (MCF7)?
A: 3500 nM

Q: And the TCS50 (A549)?
A: 7200 nM

Q: And the TCS50 (K562)?
A: 1800 nM

Q: What about the TCS50 (CCRF-CEM) of the same molecule?
A: 1000 nM

Q: What about the CC50 at 72 h [2] of the same molecule?
A: > 50 µM

Q: What about the TCS50 (HeLa) of the same molecule?
A: 2300 nM

Q: With `CCCC(=O)[C@@H](C)[C@@]1(O)[C@@H](O[C@@H]2OC[C@H](O)[C@@H](O[C@@H]3OC[C@@H](O)[C@H](O)[C@H]3OC(=O)c3ccc(OC)cc3)[C@@H]2OC(C)=O)C[C@H]2[C@@H]3CC=C4C[C@@H](O)CC[C@]4(C)[C@H]3CC[C@@]21C` as the molecule, how does the TCS50 (HOS) read?
A: 140 nM

Q: What about the TCS50 [1] of the same molecule?
A: 3 nM

Q: And the TCS50 (G-361)?
A: 3100 nM

Q: What about the TCS50 (MCF7) of the same molecule?
A: 90 nM

Q: And the TCS50 (A549)?
A: 0.9 nM

Q: What about the TCS50 (K562) of the same molecule?
A: 1.4 nM

Q: And the TCS50 (CCRF-CEM)?
A: 0.5 nM

Q: And the CC50 at 72 h [2]?
A: > 50 µM

Q: What about the TCS50 (HeLa) of the same molecule?
A: 12 nM

Q: For `CCCCCOC[C@@H](C)[C@@]1(O)[C@@H](O[C@@H]2OC[C@H](O)[C@H](O[C@@H]3OC[C@@H](O)[C@H](O)[C@H]3OC(=O)c3ccc(OC)cc3)[C@H]2OC(C)=O)C[C@H]2[C@@H]3CC=C4C[C@@H](O)CC[C@]4(C)[C@H]3CC[C@@]21C`, which TCS50 (HOS) is on record?
A: 1800 nM

Q: And the TCS50 [1]?
A: <400 nM

Q: What about the TCS50 (G-361) of the same molecule?
A: 1900 nM

Q: And the TCS50 (MCF7)?
A: 860 nM

Q: And the TCS50 (A549)?
A: <200 nM

Q: What about the TCS50 (K562) of the same molecule?
A: <400 nM

Q: What about the TCS50 (CCRF-CEM) of the same molecule?
A: <200 nM

Q: And the CC50 at 72 h [2]?
A: > 50 µM

Q: And the TCS50 (HeLa)?
A: 350 nM

Q: Which TCS50 (HOS) does the source give for `CC(=O)O[C@H]1[C@H](O[C@H]2C[C@H]3[C@@H]4CC=C5C[C@@H](O)CC[C@]5(C)[C@H]4CC[C@]3(C)[C@@]2(O)[C@H](C)C(=O)CCC(C)C)OC[C@H](O)[C@@H]1O` here?
A: 4200 nM

Q: What about the TCS50 [1] of the same molecule?
A: 1950 nM

Q: And the TCS50 (G-361)?
A: 2200 nM

Q: And the TCS50 (MCF7)?
A: 1300 nM

Q: And the TCS50 (A549)?
A: 4200 nM

Q: What about the TCS50 (K562) of the same molecule?
A: 430 nM

Q: And the TCS50 (CCRF-CEM)?
A: 200 nM

Q: And the CC50 at 72 h [2]?
A: > 50 µM

Q: What about the TCS50 (HeLa) of the same molecule?
A: 570 nM

Q: Which TCS50 (HOS) does the source give for `CCCCCC(=O)[C@@H](C)[C@@]1(O)[C@@H](O[C@@H]2OC[C@H](O)[C@H](O[C@@H]3OC[C@@H](O)[C@H](O)[C@H]3OC(=O)c3ccc(OC)cc3)[C@H]2OC(C)=O)C[C@H]2[C@@H]3CC=C4C[C@@H](O)CC[C@]4(C)[C@H]3CC[C@@]21C` here?
A: 42 nM

Q: And the TCS50 [1]?
A: 0.6 nM

Q: What about the TCS50 (G-361) of the same molecule?
A: 1400 nM

Q: And the TCS50 (MCF7)?
A: 40 nM

Q: What about the TCS50 (A549) of the same molecule?
A: 0.5 nM

Q: And the TCS50 (K562)?
A: 0.7 nM

Q: What about the TCS50 (CCRF-CEM) of the same molecule?
A: 0.2 nM

Q: What about the CC50 at 72 h [2] of the same molecule?
A: > 50 µM

Q: What about the TCS50 (HeLa) of the same molecule?
A: 8 nM
